According to ChEMBL document CHEMBL4376835, “Discovery of Nonpungent Transient Receptor Potential Vanilloid 1 (TRPV1) Agonist as Strong Topical Analgesic” (J Med Chem, 2020):
Activity calls are given as the source filed them.

Tests used:
[1] = biological target: T1, Transient receptor potential cation channel subfamily V member 3 (Mus musculus) (UniProt Q8K424); experiment: Agonist activity at mouse TRPV3 expressed in HEK293 cells assessed as increase in calcium influx at 10 uM incubated for 1 min by Fluo-4-AM dye based FLIPR assay; format: cell-based
T1 sequence (whole entry): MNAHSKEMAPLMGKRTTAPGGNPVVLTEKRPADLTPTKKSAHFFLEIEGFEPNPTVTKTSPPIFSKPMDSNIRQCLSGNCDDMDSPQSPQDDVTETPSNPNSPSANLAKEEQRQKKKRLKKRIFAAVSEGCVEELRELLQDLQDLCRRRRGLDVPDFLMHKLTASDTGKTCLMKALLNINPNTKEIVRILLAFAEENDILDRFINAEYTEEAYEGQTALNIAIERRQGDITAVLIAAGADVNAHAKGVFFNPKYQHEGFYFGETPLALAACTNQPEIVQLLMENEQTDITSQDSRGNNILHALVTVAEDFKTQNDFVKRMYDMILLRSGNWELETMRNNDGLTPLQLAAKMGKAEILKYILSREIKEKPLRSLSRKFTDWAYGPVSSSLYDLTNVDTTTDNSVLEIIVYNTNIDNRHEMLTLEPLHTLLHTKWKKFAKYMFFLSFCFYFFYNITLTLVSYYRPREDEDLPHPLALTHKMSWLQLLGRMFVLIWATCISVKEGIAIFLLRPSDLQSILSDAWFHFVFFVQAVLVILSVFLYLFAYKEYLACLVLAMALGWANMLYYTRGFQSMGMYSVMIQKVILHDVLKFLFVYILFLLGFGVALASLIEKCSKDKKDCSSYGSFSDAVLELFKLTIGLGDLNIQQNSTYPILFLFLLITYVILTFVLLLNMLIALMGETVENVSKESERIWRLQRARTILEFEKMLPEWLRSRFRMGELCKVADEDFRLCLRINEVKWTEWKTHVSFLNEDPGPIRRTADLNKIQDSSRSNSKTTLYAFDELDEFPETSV

Rattus norvegicus = experiment: Analgesic activity in ip dosed L5/L6 spinal nerve ligation-induced neuropathic pain Sprague-Dawley rat model assessed as increase in paw withdrawal threshold in response to von frey filament compound administered at day 14 after ligation and measured up to 1.5 hrs after drug dosing by up and down method; format: functional
Summary of the method: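 Rat spinal nerve ligation model of neuropathic pain. Compound was given i.p. at 1, 2, 5 or 10 mg/kg; a gabapentin 65 mg/kg i.p. arm and a saline i.p. arm were run alongside. Von Frey withdrawal thresholds were taken pre-surgery and on days 1, 7 and 14, then at 0.5, 1 and 1.5 h post-dose. Mean±SEM, n=7-8.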

Mus musculus [2] = experiment: Analgesic activity in ip dosed formalin-induced nociception ICR mouse model assessed as reduction in pain behaviour by measuring less licking of formalin injected hind paw pretreated with compound 30 mins prior to formalin induction by formalin test; format: functional
Summary of the method: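 Mice were dosed i.p. with 0.1–10 mg/kg, with vehicle and gabapentin (50, 100 mg/kg i.p.) arms. 2% formalin was injected into the dorsal hindpaw, and paw-licking time was recorded for the first phase (5 min) and the second phase (20–30 min). ED50 was taken from the dose–response. Mean±SEM, n=8.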

[3] = biological target: Transient receptor potential cation channel subfamily M member 8 (Mus musculus) (UniProt Q8R4D5); experiment: Agonist activity at mouse TRPM8 expressed in HEK293 cells assessed as increase in calcium influx at 1 uM incubated for 1 min by Fluo-4-AM dye based FLIPR assay; format: cell-based
Chain of Transient receptor potential cation channel subfamily M member 8 (Mus musculus) (Q8R4D5 whole entry): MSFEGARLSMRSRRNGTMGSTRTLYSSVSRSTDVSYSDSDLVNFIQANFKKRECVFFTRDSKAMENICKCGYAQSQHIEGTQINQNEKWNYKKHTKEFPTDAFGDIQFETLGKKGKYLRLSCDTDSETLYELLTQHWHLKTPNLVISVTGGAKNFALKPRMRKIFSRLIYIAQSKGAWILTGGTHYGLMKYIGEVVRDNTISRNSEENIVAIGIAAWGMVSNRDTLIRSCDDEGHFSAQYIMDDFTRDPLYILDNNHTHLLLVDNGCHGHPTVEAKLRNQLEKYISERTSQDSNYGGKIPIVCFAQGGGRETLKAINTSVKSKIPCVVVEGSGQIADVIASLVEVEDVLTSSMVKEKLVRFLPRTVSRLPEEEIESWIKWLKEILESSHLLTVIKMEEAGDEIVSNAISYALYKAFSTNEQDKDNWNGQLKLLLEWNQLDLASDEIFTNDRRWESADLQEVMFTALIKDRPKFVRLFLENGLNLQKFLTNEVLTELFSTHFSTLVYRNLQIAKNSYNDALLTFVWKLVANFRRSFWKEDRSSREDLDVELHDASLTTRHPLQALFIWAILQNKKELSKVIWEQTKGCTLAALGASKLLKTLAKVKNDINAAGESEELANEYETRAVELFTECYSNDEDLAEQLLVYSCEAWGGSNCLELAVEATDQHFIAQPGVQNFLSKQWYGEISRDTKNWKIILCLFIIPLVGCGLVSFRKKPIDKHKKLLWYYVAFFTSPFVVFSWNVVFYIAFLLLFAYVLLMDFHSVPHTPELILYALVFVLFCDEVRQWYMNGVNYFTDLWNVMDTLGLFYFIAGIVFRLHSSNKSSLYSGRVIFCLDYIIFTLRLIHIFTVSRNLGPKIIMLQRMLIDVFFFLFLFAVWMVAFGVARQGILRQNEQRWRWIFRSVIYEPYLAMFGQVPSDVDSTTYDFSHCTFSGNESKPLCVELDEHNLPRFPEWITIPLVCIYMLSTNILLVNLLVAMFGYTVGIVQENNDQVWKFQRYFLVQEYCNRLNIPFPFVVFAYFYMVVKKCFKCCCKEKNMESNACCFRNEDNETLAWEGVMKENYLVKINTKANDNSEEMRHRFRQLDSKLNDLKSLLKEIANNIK

[4] = Toxicity in po dosed ICR mouse administered as single dose; format: organism-based; conditions: in vivo
[5] = Systemic drug absorption in porcine skin assessed as drug accumulation in acceptor Franz cell applied topically as carbopol-gel with 1% formulation measured for 8 hrs by Franz diffusion cell based in vitro transdermal delivery test; format: ADME, tissue-based, Sus scrofa, Zone of skin; conditions: pig
[6] = Toxicity in ip dosed ICR mouse administered as single dose; format: organism-based; conditions: in vivo
Mus musculus [7] = experiment: Induction of hypothermia in ICR mouse assessed as decrease in body temperature at 3 mg/kg, ip measured after 30 mins; format: functional, organism-based
[8] = Drug uptake in porcine skin assessed as dermal accumulation applied topically as carbopol-gel with 1% formulation measured for 8 hrs by Franz diffusion cell based in vitro transdermal delivery test; format: ADME, tissue-based, Sus scrofa, Zone of skin; conditions: pig
[9] = Toxicity in ICR mouse assessed as ear edema administered topically and measured after 30 mins; conditions: in vivo, topical_or_ocular, 0.5 h
Summary of the method: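 Ear swelling test: a solution of the agent was applied to mouse ears, and ear punch biopsies were collected 30 min later and weighed.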

[10] = Toxicity in ICR mouse assessed as skin irritation by measuring ear scratching administered topically and measured for 30 mins; conditions: in vivo, topical_or_ocular, 0.5 h
Summary of the method: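 Ear scratching test: a solution of the agent was applied to mouse ears, and scratching movements were counted over the following 30 min.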

[11] = biological target: Transient receptor potential cation channel subfamily A member 1 (Mus musculus) (UniProt Q8BLA8); experiment: Agonist activity at mouse TRPA1 expressed in HEK293 cells assessed as increase in calcium influx at 1 uM incubated for 1 min by Fluo-4-AM dye based FLIPR assay; format: cell-based
Chain of Transient receptor potential cation channel subfamily A member 1 (Mus musculus) (Q8BLA8 whole entry): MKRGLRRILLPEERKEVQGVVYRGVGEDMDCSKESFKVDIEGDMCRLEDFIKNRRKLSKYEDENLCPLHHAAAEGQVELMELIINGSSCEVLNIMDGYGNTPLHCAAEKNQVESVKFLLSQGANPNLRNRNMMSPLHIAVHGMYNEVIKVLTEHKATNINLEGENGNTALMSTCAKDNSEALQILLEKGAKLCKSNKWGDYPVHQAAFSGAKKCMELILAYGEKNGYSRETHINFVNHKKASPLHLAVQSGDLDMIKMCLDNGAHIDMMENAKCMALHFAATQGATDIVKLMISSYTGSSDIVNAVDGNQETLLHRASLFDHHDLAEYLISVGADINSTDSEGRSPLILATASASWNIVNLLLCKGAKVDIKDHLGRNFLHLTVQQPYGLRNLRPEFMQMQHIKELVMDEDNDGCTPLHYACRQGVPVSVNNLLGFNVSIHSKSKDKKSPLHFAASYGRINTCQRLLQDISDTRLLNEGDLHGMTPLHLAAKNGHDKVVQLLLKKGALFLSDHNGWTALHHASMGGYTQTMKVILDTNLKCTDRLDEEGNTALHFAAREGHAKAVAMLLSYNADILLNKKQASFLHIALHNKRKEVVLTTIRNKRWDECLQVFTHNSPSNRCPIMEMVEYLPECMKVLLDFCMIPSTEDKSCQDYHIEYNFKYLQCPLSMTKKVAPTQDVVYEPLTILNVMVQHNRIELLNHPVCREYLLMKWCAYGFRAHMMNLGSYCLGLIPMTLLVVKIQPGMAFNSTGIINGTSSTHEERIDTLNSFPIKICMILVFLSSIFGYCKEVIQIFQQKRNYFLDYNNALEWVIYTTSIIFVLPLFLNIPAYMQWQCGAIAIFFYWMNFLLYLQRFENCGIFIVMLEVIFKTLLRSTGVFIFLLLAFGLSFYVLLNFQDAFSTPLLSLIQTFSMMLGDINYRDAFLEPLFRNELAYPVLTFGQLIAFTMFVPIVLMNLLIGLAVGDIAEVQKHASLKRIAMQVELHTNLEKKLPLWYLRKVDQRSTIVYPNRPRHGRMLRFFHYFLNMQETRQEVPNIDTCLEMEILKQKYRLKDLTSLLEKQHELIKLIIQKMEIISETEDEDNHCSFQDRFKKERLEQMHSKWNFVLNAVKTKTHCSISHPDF
Summary of the method: (§1)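 Intracellular calcium influx read by FLIPR in cells individually transfected with TRPV1, hTRPA1, mTRPA1, mTRPV3 or mTRPM8. Each transfected line was also challenged with its own reference TRP-family agonist as a responsiveness check.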

[12] = biological target: Transient receptor potential cation channel subfamily A member 1 (Homo sapiens) (UniProt O75762); experiment: Agonist activity at human TRPA1 expressed in HEK293 cells assessed as increase in calcium influx at 100 uM incubated for 1 min by Fluo-4-AM dye based FLIPR assay; format: cell-based; summary of the method: as §1
Chain of Transient receptor potential cation channel subfamily A member 1 (Homo sapiens) (O75762 whole entry): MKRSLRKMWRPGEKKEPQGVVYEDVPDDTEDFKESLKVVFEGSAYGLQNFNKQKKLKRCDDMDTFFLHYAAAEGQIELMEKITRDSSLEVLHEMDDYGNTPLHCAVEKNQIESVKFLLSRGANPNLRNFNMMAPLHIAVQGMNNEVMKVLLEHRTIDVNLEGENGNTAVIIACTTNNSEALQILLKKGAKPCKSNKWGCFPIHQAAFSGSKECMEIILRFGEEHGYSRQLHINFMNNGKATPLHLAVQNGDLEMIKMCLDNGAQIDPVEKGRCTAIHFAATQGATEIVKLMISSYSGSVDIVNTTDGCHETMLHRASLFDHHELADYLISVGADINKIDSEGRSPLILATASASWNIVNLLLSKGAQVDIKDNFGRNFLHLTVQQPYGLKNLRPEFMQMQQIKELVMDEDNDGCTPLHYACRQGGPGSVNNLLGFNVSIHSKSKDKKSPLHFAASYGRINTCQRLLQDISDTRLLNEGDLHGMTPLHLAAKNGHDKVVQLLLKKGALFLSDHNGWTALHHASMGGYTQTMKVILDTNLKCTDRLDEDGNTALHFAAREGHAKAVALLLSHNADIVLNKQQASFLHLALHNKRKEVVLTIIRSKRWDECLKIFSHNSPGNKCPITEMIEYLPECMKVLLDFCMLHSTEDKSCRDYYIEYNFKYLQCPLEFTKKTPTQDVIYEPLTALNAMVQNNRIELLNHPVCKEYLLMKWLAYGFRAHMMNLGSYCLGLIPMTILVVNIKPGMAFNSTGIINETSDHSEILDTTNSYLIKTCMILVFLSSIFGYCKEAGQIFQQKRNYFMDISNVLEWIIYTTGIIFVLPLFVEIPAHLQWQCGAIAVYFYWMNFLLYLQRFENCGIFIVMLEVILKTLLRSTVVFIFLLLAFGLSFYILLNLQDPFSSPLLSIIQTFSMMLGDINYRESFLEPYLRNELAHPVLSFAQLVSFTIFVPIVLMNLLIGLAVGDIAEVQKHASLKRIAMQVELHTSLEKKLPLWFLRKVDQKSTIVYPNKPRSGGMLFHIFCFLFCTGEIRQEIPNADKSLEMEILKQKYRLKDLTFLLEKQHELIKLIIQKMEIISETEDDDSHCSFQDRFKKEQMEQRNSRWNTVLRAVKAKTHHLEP

In the case of `CC12CCC(CC1=O)C2(C)C` (stereo not drawn), the Activity [1] is reported as “Active”.

`NCC1(CC(=O)O)CCCCC1` [GABAPENTIN] showed an ED50 (Rattus norvegicus) of no less than 30 mg/kg and an ED50 (Mus musculus [2]) of no less than 40 mg/kg.

In the case of `CC1CCC(C(C)C)C(O)C1` (stereo not drawn), the Activity [3] is reported as “Active”.

With `COc1cc(CNC(=O)CCCC/C=C/C(C)C)ccc1O` [CAPSAICIN] the LD50 [4] was 119 mg/kg, the Drug absorption [5] was “Active” and the LD50 [6] was 7.5 mg/kg. For the same compound, the Activity (Mus musculus [7]) was “Active”, the Drug uptake [8] was “Active” and the Activity [9] was “Toxic”. For the same compound, the Activity [10] was “Toxic”.

For `O=C/C=C/c1ccccc1`, the Activity [11] was “Active” and the Activity [12] was “Active”.
